Screening results (PubChem)
CHRM5 PAM: potentiates acetylcholine response at human M5 receptor; CHO-K1 hM5, Fluo-8 calcium, ACh EC20 PAM; 0% = ACh EC20, 100% = ACh EC100; activation, % at 3 µM; 0.3% of 360,000 active;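 active means activation above the run cutoff, the mean activation of all test compounds plus 3 SD, cut at about 18% in these data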
Target sequence (P08912 whole entry, looked up): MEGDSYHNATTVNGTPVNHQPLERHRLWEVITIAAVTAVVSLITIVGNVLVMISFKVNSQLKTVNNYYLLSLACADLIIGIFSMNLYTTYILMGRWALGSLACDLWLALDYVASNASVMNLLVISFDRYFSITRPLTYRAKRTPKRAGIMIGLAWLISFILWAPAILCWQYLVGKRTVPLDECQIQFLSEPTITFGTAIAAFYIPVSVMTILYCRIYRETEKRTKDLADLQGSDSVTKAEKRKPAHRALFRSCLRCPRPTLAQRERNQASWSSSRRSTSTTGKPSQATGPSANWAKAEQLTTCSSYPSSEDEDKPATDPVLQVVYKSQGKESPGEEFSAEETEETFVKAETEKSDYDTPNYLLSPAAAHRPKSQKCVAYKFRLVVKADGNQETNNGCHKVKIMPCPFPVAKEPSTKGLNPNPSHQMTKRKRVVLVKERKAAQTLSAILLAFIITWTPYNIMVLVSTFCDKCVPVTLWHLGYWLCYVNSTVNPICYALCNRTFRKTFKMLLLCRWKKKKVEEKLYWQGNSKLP
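System: CHO-K1 hM5 cells. Reagent: acetylcholine, EC20 level. Compound dosing: single dose, 3 µM nominal final test concentration. Timing: Post-acetylcholine fluorescence recording 140 s. Detection: Fluo-8 calcium fluorescence. Read-out: % activation, ACh-normalized. Benchmarks: ACh EC20 and EC100 wells. Repeats: singlicate, one well per test compound.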
M4 antag: blocks acetylcholine activation of human M4 receptor; P08173; CHO-hM4 cells, ACh EC80, Fluo-8 calcium fluorescence; inhibition, % at 3 µM; 0.73% of 360,000 active; AID 624125;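 active means inhibition above its plate's cutoff, the mean inhibition of sample wells plus 3 SD, cut at about 27% in these data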;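 further: 0% = acetylcholine EC80 with DMSO and 100% = DMSO without agonist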
M5 antag: antagonists of human muscarinic M5 receptor (CHRM5). AID 624040. CHO-hM5 cells, Fluo-8 calcium fluorescence, ACh EC80. 0.59% of 360,000 active. P08912. inhibition, % at 3 µM;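 active means inhibition above a per-plate cutoff, the mean of that plate's test compounds plus 3 SD, cut at about 27% in these data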;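 further: 0% = acetylcholine EC80 with DMSO and 100% = DMSO without agonist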
CHRM4 agonist: agonists of human muscarinic M4 receptor (CHRM4); P08173; CHO-K1 hM4/Gqi5, Fluo-8 calcium fluorescence; vehicle 0%, full acetylcholine response 100%; activation, % at 3 µM; 0.14% of 360,000 active; AID 624127;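 active means activation above the run mean over all test wells plus 3 SD, cut at about 32% in these data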;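 further: peak over basal fluorescence ratio per well then scaled between controls; 0% = DMSO wells and 100% = acetylcholine at EC100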
CHRM5 agonist: CHRM5 agonism in calcium assay; P08912; CHO-K1 hM5 cells, Fluo-8 calcium fluorescence; 0% DMSO wells, 100% maximal acetylcholine response; activation, % at 3 µM; 0.19% of 360,000 active; AID 624037;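 active means activation above the run's mean over test compounds plus 3 SD, cut at about 23% in these data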;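 further: signal is peak over basal fluorescence ratio across the kinetic read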
M4 PAM: CHRM4 positive allosteric modulation; 0.4% of 360,000 active; CHO-K1 hM4/Gqi5, Fluo-8 calcium fluorescence, ACh EC20; 0% = ACh EC20, 100% = maximal ACh; P08173; activation, % at 3 µM;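 active means activation above its plate's cutoff, the mean activation of sample wells plus 3 SD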
Starred values were filed as active, the others as inactive; ! = not confirmed by another sample. A selection: hits, their analogues and other compounds. The true share with any hit is near 1.9%.

SMILES | CHRM5 PAM | M4 antag | M5 antag | CHRM4 agonist | CHRM5 agonist | M4 PAM
Cc1ccc(S(=O)(=O)c2cccc(S(=O)(=O)N3CCCC3)c2)cc1S(=O)(=O)N1CCCC1 | -16 | 81* | 17 | 9 | -5 | -33
c1ccc(COc2ncnc3c2ncn3CCCN2CCN(Cc3cccc4ccccc34)CC2)cc1 | -6 | -13 | 0 | 23 | -1 | -13
O=C(Nc1ccc(OC(F)(F)F)cc1)c1cccc(-n2cnnn2)c1 | -5 | -3 | 2 | 11 | -2 | 5
CC1=C(C(=O)N(C)C)CC(CC(=O)NCC2CCCCC2)C(=O)N1CCCN1CCCC1=O (centres undefined) | 1 | -18 | -15 | 0 | 0 | 6
Cc1cc(C)cc(C(=O)NCC(=O)OCC(=O)NCC(F)(F)F)c1 | 18* | 12 | -9 | 1 | 1 | 2
Nn1c(=O)c2ccccc2n2c(SCc3ccccc3)nnc12 | 38* | -17 | 29* | 2 | -4 | 13
CC1CCN(CCCOc2ccc(OCc3ccccc3)cc2)CC1 | -21 | 23 | 8 | 7 | -12 | -18
CCCCc1cc(=O)oc2cc(OCc3cc(OC)c(OC)c(OC)c3)c(Cl)cc12 | 13 | -4 | 0 | 3 | -2 | 16*
CC(C)[C@H](NC(=O)OCc1ccccc1)C(=O)OCC(=O)NC1(C#N)CCCC1 | 11 | 1 | -2 | 1 | -5 | 16*
Cn1c(SCc2ccc(Br)cc2)nc2ccccc2c1=O | -10 | 8 | 8 | 5 | 1 | -6
Cc1ccc(Cl)cc1NC(=O)C1CCCN1S(=O)(=O)c1ccc(-c2ccc(=O)[nH]n2)s1 (centres undefined) | -3 | -24 | -1 | 3 | -5 | 5
CCCCSc1nc(NCc2ccco2)c2c3c(sc2n1)COC(C)(C)C3 | 3 | 8 | -1 | -2 | -1 | -2
COc1ccc(CCn2cc(C#N)c(=O)[nH]c2=O)cc1OC | -14 | -5 | 18 | 2 | -2 | -2
Cn1c(CSc2ncccn2)nnc1SCC(=O)N1CCCC1 | 6 | -2 | 5 | 1 | 2 | 2
O=C(NCc1ccncc1)C(=O)N/N=C/c1ccc(OCc2ccccc2)cc1 | 6 | -10 | -7 | 1 | -3 | 2
CCCCCOc1ccc(C2C(C(=O)c3ccc(C)o3)=C(O)C(=O)N2c2cc(C)on2)cc1 (centres undefined) | -1 | 2 | 2 | 3 | 1 | 1
Cc1cccc(NC(=O)COC(=O)c2c(-c3ccccc3)noc2C)c1 | -10 | -25 | -6 | 10 | -3 | -3
Cc1ccc2nc(-c3ccc(NC(=O)C(C)Sc4nncs4)cc3)sc2c1 (centres undefined) | -3 | 29* | 8 | 8 | 6 | 5
O=C(NCCNC(=O)c1ccccc1)c1ccccc1 | -7 | -7 | 3 | 1 | 0 | 12
O=C(Nc1ccc(Br)c(C(F)(F)F)c1)c1ccc(C(F)(F)F)cc1 | -34 | 34* | 31* | 10 | -4 | -18
COc1cc(OC)c(NS(=O)(=O)c2ccc3c(c2)NC(=O)CO3)cc1Cl | -4 | 7 | 14 | 8 | 4 | -3
O=C1NC[C@@H](c2ccccc2)OC(=O)[C@H](Cc2ccc(F)cc2)C/C=C\C[C@@H]1CC(=O)N(CCO)Cc1ccccc1 | -29 | 27* | 14 | 27 | 0 | -13
Cc1ccc(C(=O)N/C(=C/c2ccccc2)C(=O)NCC2CCCO2)cc1 (centres undefined) | 21* | -22 | -10 | -1 | -3 | 15
COc1ccc(-c2csc(C(O)c3ccc(F)cc3)n2)cc1 (centres undefined) | -11 | -4 | -1 | 47* | 9 | -11
CCC(=O)c1ccc(OCC(O)CN2CCN(C(c3ccccc3)c3ccccc3)CC2)cc1 (centres undefined) | -28 | 44* | 16 | 1 | -6 | -14
SMILES | CHRM5 PAM | M4 antag | M5 antag | CHRM4 agonist | CHRM5 agonist | M4 PAM
Nc1nonc1N/N=C\c1ccccc1 | 2 | 27* | 7 | 1 | 0 | 11
CCSC1=NSC2=NC(=O)/C(=C\c3coc4ccccc4c3=O)C(=N)N12 | -21 | 38* | 63* | 63* | 51* | -22
c1ccc(C(CN2CCOCC2)c2ccccc2)cc1 | -4 | 7 | 99* | -2 | -8 | -6
COCCn1c(=NC(=O)C2COc3ccccc3O2)sc2cc(S(N)(=O)=O)ccc21 (centres undefined) | -9 | 2 | 4 | 13 | 4 | -13
CC(C)OP(=O)(OC(C)C)C(Nc1ccc(C(=O)O)cc1)c1ccccc1 (centres undefined) | -1 | 38* | 0 | 1 | 1 | 32*
Cc1ccccc1OCCn1cc(C(=S)N2CCCC2)c2ccccc21 | -15 | -7 | -9 | 1 | -6 | -3
Nc1c(C(=O)Nc2nccs2)sc2nc(-c3cccs3)cc(C(F)(F)F)c12 | -12 | 22 | 34* | 21 | 22 | -17
COc1ccc(CSc2nnc3[nH]c(=O)cc(N)n23)cc1 | -13 | -8 | 35* | 1 | -7 | 20
Cc1oc2c(CN3CCOCC3)c(O)ccc2c(=O)c1-c1ccc(Cl)cc1 | 16 | 7 | -11 | 1 | -1 | -32
Cc1ccc(CN2CCN(CCCn3cnc4c(OCc5ccccc5)ncnc43)CC2)cc1 | -12 | 33* | 15 | 9 | -1 | -16
Cc1ccc2nc(N(CCCN(C)C)C(=O)COc3ccc(Cl)cc3)sc2c1 | 8 | 16 | -2 | 38* | 1 | -15
Cc1nc(SCCc2nc3ccccc3[nH]2)c2oc3ccccc3c2n1 | 6 | -5 | -2 | 3 | -1 | 0
Cc1cccc(N(C)C(=O)C2CCCN2S(=O)(=O)c2cccc3nsnc23)c1 (centres undefined) | 2 | 29* | -1 | 0 | 3 | 9
O=C(CNC1CCCCC1)Nc1cccc([N+](=O)[O-])c1 | 3 | 0 | 5 | 1 | 0 | 0
CCCc1ccc(C(C)NC(=S)NC2CCCCC2)cc1 (centres undefined) | -6 | -3 | 16 | 13 | 2 | -8
CCOC(=O)c1ccc(NC(=S)NCCc2ccccc2)cc1 | -18 | 13 | 24 | 13 | 2 | -11
Cc1cc(N2C(=O)c3ccc(C(=O)Nc4ccccc4O)cc3C2=O)no1 | -5 | -2 | 28* | 0 | -5 | 2
